Assay results as given in ChEMBL document CHEMBL4038321, “Design, Synthesis, and Pharmacokinetics of a Bone-Targeting Dual-Action Prodrug for the Treatment of Osteoporosis” (J Med Chem, 2017).

What was measured:
Bone [1] = experiment: Drug uptake in Sprague-Dawley rat bone at 1.8 uCi, iv administered as bolus dose after 6 hrs; type: ADME, organism-based, Bone element; conditions: in vivo
Summary of the method: (§1)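 Female Sprague Dawley rats, about 13 weeks old, in five groups of three. Single IV tail-vein bolus of mixed 3H-conjugate (8.90 µCi/rat) and 14C-conjugate (1.77 µCi/rat), total dose 5.0 mg/kg. Vehicle was 10% Poloxamer 188, brought to pH 8.0 with NaHCO3, then diluted with an equal volume of PBS. Groups were killed at 6 h, 1, 7, 14 and 28 days. Tissues and femurs were incinerated in a biological oxidizer. Values are % of administered dose, with skeleton taken as 8% of body weight, averaged over three rats.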

Bone [2] = experiment: Drug uptake in Sprague-Dawley rat bone at 1.8 uCi, iv administered as bolus dose after 1 day; type: ADME, organism-based, Bone element; conditions: in vivo, 24 h; summary of the method: as §1
Bone [3] = experiment: Drug uptake in Sprague-Dawley rat bone at 1.8 uCi, iv administered as bolus dose after 7 days; type: ADME, organism-based, Bone element; conditions: in vivo, 168 h; summary of the method: as §1
Bone [4] = experiment: Drug uptake in Sprague-Dawley rat bone at 1.8 uCi, iv administered as bolus dose after 14 days; type: ADME, organism-based, Bone element; conditions: in vivo, 336 h; summary of the method: as §1
Liver [5] = experiment: Drug uptake in Sprague-Dawley rat liver at 1.8 uCi, iv administered as bolus dose after 6 hrs; type: ADME, organism-based; conditions: in vivo; summary of the method: as §1
Liver [6] = experiment: Drug uptake in Sprague-Dawley rat liver at 1.8 uCi, iv administered as bolus dose after 1 day; type: ADME, organism-based; conditions: in vivo, 24 h; summary of the method: as §1
Liver [7] = experiment: Drug uptake in Sprague-Dawley rat liver at 1.8 uCi, iv administered as bolus dose after 7 days; type: ADME, organism-based; conditions: in vivo, 168 h; summary of the method: as §1
Liver [8] = experiment: Drug uptake in Sprague-Dawley rat liver at 1.8 uCi, iv administered as bolus dose after 14 days; type: ADME, organism-based; conditions: in vivo, 336 h; summary of the method: as §1
Spleen [9] = experiment: Drug uptake in Sprague-Dawley rat spleen at 1.8 uCi, iv administered as bolus dose after 6 hrs; type: ADME, organism-based; conditions: in vivo; summary of the method: as §1
Spleen [10] = experiment: Drug uptake in Sprague-Dawley rat spleen at 1.8 uCi, iv administered as bolus dose after 1 day; type: ADME, organism-based; conditions: in vivo, 24 h; summary of the method: as §1
Spleen [11] = experiment: Drug uptake in Sprague-Dawley rat spleen at 1.8 uCi, iv administered as bolus dose after 7 days; type: ADME, organism-based; conditions: in vivo, 168 h
Summary of the method: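 Female Sprague Dawley rats, about 13 weeks old on arrival, in five groups of three. Single IV tail-vein bolus of mixed [3H]- and [14C]-labelled conjugate (8.90 and 1.77 µCi/rat), total 5.0 mg/kg. Vehicle was 10% Poloxamer 188 adjusted to pH 8.0 with NaHCO3, then diluted with an equal volume of PBS. Groups killed at 6 h, 1, 7, 14 and 28 days. Spleen radioactivity measured by oxidizer incineration and reported as percent of administered dose, averaged over three rats.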

Spleen [12] = experiment: Drug uptake in Sprague-Dawley rat spleen at 1.8 uCi, iv administered as bolus dose after 14 days; type: ADME, organism-based; conditions: in vivo, 336 h; summary of the method: as §1
Kidney [13] = experiment: Drug uptake in Sprague-Dawley rat kidney at 1.8 uCi, iv administered as bolus dose after 6 hrs; type: ADME, organism-based; conditions: in vivo; summary of the method: as §1
Kidney [14] = experiment: Drug uptake in Sprague-Dawley rat kidney at 1.8 uCi, iv administered as bolus dose after 1 day; type: ADME, organism-based; conditions: in vivo, 24 h; summary of the method: as §1
Kidney [15] = experiment: Drug uptake in Sprague-Dawley rat kidney at 1.8 uCi, iv administered as bolus dose after 7 days; type: ADME, organism-based; conditions: in vivo, 168 h; summary of the method: as §1
Kidney [16] = experiment: Drug uptake in Sprague-Dawley rat kidney at 1.8 uCi, iv administered as bolus dose after 14 days; type: ADME, organism-based; conditions: in vivo, 336 h; summary of the method: as §1
Heart [17] = experiment: Drug uptake in Sprague-Dawley rat heart at 1.8 uCi, iv administered as bolus dose after 6 hrs; type: ADME, organism-based; conditions: in vivo; summary of the method: as §1
Heart [18] = experiment: Drug uptake in Sprague-Dawley rat heart at 1.8 uCi, iv administered as bolus dose after 1 day; type: ADME, organism-based; conditions: in vivo, 24 h; summary of the method: as §1
Brain [19] = experiment: Drug uptake in Sprague-Dawley rat brain at 1.8 uCi, iv administered as bolus dose after 6 hrs; type: ADME, organism-based; conditions: in vivo; summary of the method: as §1
Brain [20] = experiment: Drug uptake in Sprague-Dawley rat brain at 1.8 uCi, iv administered as bolus dose after 1 day; type: ADME, organism-based; conditions: in vivo, 24 h; summary of the method: as §1
Bone [21] = experiment: Drug uptake in Sprague-Dawley rat bone at 1.8 uCi, iv administered as bolus dose after 28 days; type: ADME, organism-based, Bone element; conditions: in vivo, 672 h; summary of the method: as §1
Liver [22] = experiment: Drug uptake in Sprague-Dawley rat liver at 1.8 uCi, iv administered as bolus dose after 28 days; type: ADME, organism-based; conditions: in vivo, 672 h; summary of the method: as §1
Spleen [23] = experiment: Drug uptake in Sprague-Dawley rat spleen at 1.8 uCi, iv administered as bolus dose after 28 days; type: ADME, organism-based; conditions: in vivo, 672 h; summary of the method: as §1
Kidney [24] = experiment: Drug uptake in Sprague-Dawley rat kidney at 1.8 uCi, iv administered as bolus dose after 28 days; type: ADME, organism-based; conditions: in vivo, 672 h; summary of the method: as §1
Rattus norvegicus [25] = experiment: Toxicity in Sprague-Dawley rat assessed as behavioral change at 1.8 uCi, iv administered as bolus dose after 28 dyas; type: organism-based; conditions: in vivo
Summary of the method: (§2)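 Same dual-label study: female Sprague Dawley rats got one IV tail-vein bolus of [3H] (8.90 µCi) plus [14C] (1.77 µCi) conjugate, total 5.0 mg/kg, in Poloxamer 188/PBS vehicle at pH 8.0. Groups of three were sacrificed up to 28 days after dosing.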

Rattus norvegicus [26] = experiment: Toxicity in Sprague-Dawley rat assessed as unusual reaction at 1.8 uCi, iv administered as bolus dose after 28 dyas; type: organism-based; conditions: in vivo; summary of the method: as §2

For `CCOC(=O)CCCCCCN1C(=O)CC[C@@H]1/C=C/[C@@H](OC(=O)Cc1ccc(COC(=O)N[C@@H](CC(C)C)C(=O)N[C@@H](CCCNC(=N)N)C(=O)Nc2ccc(CO[14C](=O)NCCCC(O)(P(=O)(O)O)P(=O)(O)O)cc2)cc1)C(F)(F)c1ccccc1`, the Drug uptake (Bone [1]) was 5.52 %ID, the Drug uptake (Bone [2]) was 4.63 %ID and the Drug uptake (Bone [3]) was 3.51 %ID. The Drug uptake (Bone [4]) was 2.52 %ID, the Drug uptake (Liver [5]) was 7.03 %ID and the Drug uptake (Liver [6]) was 2.5 %ID. It also gave a Drug uptake (Liver [7]) of 0.61 %ID, a Drug uptake (Liver [8]) of 0.27 %ID and a Drug uptake (Spleen [9]) of 0.34 %ID. It also gave a Drug uptake (Spleen [10]) of 0.23 %ID, a Drug uptake (Spleen [11]) of 0.086 %ID and a Drug uptake (Spleen [12]) of 0.05 %ID. The Drug uptake (Kidney [13]) was 0.11 %ID, the Drug uptake (Kidney [14]) was 0.047 %ID and the Drug uptake (Kidney [15]) was 0.02 %ID. It also gave a Drug uptake (Kidney [16]) of 0.013 %ID, a Drug uptake (Heart [17]) of 0.017 %ID and a Drug uptake (Heart [18]) of 0.009 %ID. The Drug uptake (Brain [19]) was 0.014 %ID, the Drug uptake (Brain [20]) was 0.012 %ID and the Drug uptake (Bone [21]) was 2.44 %ID. The Drug uptake (Liver [22]) was 0.1 %ID, the Drug uptake (Spleen [23]) was 0.039 %ID and the Drug uptake (Kidney [24]) was 0.0092 %ID. For the same compound, the Activity (Rattus norvegicus [25]) was “Non-Toxic” and the Activity (Rattus norvegicus [26]) was “Non-Toxic”.
